ChEMBL document CHEMBL2163340, “Fluostatins I-K from the South China Sea-derived micromonospora rosaria SCSIO N160” (J Nat Prod, 2012)
In brackets after ≈: the same amount, converted by molar mass.

Experiments:
MCF7 = assay: Cytotoxicity against human MCF7 cells by SRB assay; assay type: functional, cell-based
In short: (§1)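 Sulforhodamine B assay following a previously described protocol, run on three human tumour lines: MCF-7 (breast adenocarcinoma), NCI-H460 (non-small-cell lung cancer) and SF-268 (glioma). Activity was reported as IC50.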

NCI-H460 = assay: Cytotoxicity against human NCI-H460 cells by SRB assay; assay type: functional, cell-based; in short: as §1
SF-268 = assay: Cytotoxicity against human SF268 cells by SRB assay; assay type: functional, cell-based; in short: as §1
Candida albicans = assay: Antifungal activity against Candida albicans ATCC 10231 after 18 hrs by broth microdilution method; assay type: functional; details: ATCC 10231, 18 h
In short: (§2)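 Broth microdilution. Pre-cultures were grown 16 h on a rotary shaker: the bacteria at 37 °C and C. albicans at 28 °C. Each was adjusted with sterile medium to OD600 0.04–0.06, diluted a further 10-fold, and dispensed to plates. Compounds were serially diluted from 64 to 0.125 μg/mL in duplicate. OD600 was read after 18 h. MIC was the lowest concentration completely inhibiting visible growth, taken from two independent experiments.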

Bacillus subtilis = assay: Antibacterial activity against Bacillus subtilis SCSIO BS01 after 18 hrs by broth microdilution method; assay type: functional; details: SCSIO BS01, 18 h; in short: as §2
Bacillus thuringiensis = assay: Antibacterial activity against Bacillus thuringiensis SCSIO BT01 after 18 hrs by broth microdilution method; assay type: functional; details: SCSIO BT01, 18 h; in short: as §2
Staphylococcus aureus = assay: Antibacterial activity against Staphylococcus aureus ATCC 29213 after 18 hrs by broth microdilution method; assay type: functional; details: ATCC 29213, 18 h; in short: as §2
Escherichia coli = assay: Antibacterial activity against Escherichia coli ATCC 25922 after 18 hrs by broth microdilution method; assay type: functional; details: ATCC 25922, 18 h; in short: as §2

Row | SMILES | MIC (Candida albicans) [µg/mL] | MIC (Bacillus subtilis) [µg/mL] | MIC (Bacillus thuringiensis) [µg/mL] | MIC (Staphylococcus aureus) [µg/mL] | MIC (Escherichia coli) [µg/mL] | IC50 (MCF7) [µM] | IC50 (NCI-H460) [µM] | IC50 (SF-268) [µM]
1 | CC(C)C(=O)O[C@@H]1c2c(cc(O)c3c2C(=O)c2cccc(O)c2-3)C(=O)[C@@]2(C)O[C@@H]12 [FLUOSTATIN D] | > 64 | > 64 | > 64 | > 64 | > 64 | > 100 | > 100 | > 100
2 | C[C@]1(Cl)C(=O)c2cc(O)c3c(c2[C@@H](O)[C@@H]1O)C(=O)c1cccc(O)c1-3 [FLUOSTATIN E] | > 64 | > 64 | > 64 | > 64 | > 64 | > 100 | > 100 | > 100
3 | CO[C@@H]1c2c(cc(O)c3c2C(=O)c2cccc(O)c2-3)C(=O)[C@@]2(C)O[C@@H]12 [FLUOSTATIN F] | > 64 | > 64 | > 64 | 32 (≈ 94.6 µM) | > 64 | > 100 | > 100 | > 100
4 | CC(C)C(=O)O[C@@H]1c2c(cc(O)c3c2C(=O)c2cccc(O)c2-3)C(=O)[C@H](C)[C@H]1O [FLUOSTATIN I] | > 64 | > 64 | > 64 | > 64 | > 64 | > 100 | > 100 | > 100
5 | CCC(C)C(=O)O[C@@H]1c2c(cc(O)c3c2C(=O)c2cccc(O)c2-3)C(=O)[C@@]2(C)O[C@@H]12 (some centres not stated) [FLUOSTATIN J] | > 64 | > 64 | > 64 | > 64 | > 64 | > 100 | > 100 | > 100

Continued, in another order:

Row | MIC (Candida albicans) [µg/mL] | MIC (Bacillus subtilis) [µg/mL] | MIC (Bacillus thuringiensis) [µg/mL] | MIC (Staphylococcus aureus) [µg/mL] | MIC (Escherichia coli) [µg/mL] | SMILES | IC50 (MCF7) [µM] | IC50 (NCI-H460) [µM] | IC50 (SF-268) [µM]
6 | > 64 | > 64 | > 64 | > 64 | > 64 | C[C@]1(O)C=Cc2c(cc(O)c3c2C(=O)c2cccc(O)c2-3)C1=O [FLUOSTATIN K] | > 100 | > 100 | > 100
7 | > 64 | > 64 | > 64 | 16 (≈ 49.3 µM) | > 64 | C[C@]12O[C@H]1[C@H](O)c1c(cc(O)c3c1C(=O)c1cccc(O)c1-3)C2=O [FLUOSTATINS C] | > 100 | > 100 | > 100
8 | > 64 | 64 (≈ 210 µM) | 4 (≈ 13.1 µM) | 0.25 (≈ 0.819 µM) | 32 (≈ 105 µM) | Cc1cc(O)c2c3c(ncc2c1)C(=O)c1c(O)cccc1C3=O [PHENANTHROVIRIDONE] | 0.17 | 2.18 | 0.09
9 | > 64 | 16 (≈ 47.3 µM) | 8 (≈ 23.6 µM) | 1 (≈ 2.96 µM) | 16 (≈ 47.3 µM) | C[C@]1(O)CC(=O)c2c(cc(O)c3c2C(=O)c2cccc(O)c2C3=O)C1 [RABELOMYCIN] | 4.28 | 9.91 | 5.54
